Experimental data: ChEMBL document CHEMBL4665743, “Labdane-Type Diterpenes from the Aerial Parts of Rydingia persica: Their Absolute Configurations and Protective Effects on LPS-Induced Inflammation in Keratinocytes” (2020)

How the values were obtained:
Type in all cases: functional
HaCaT [1] = test: Anti-inflammatory activity in human HaCaT cells assessed as inhibition of LPS-induced occluding expression at 25 uM after 24 hrs by FACS analysis (rvb = 30.17 +/- 5.98)
HaCaT [2] = test: Anti-inflammatory activity in human HaCaT cells assessed as inhibition of LPS-induced nitrotyrosine production at 12.5 uM after 24 hrs by FACS analysis relative to LPS alone
How it was run: (§1)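 Cells were HaCaT seeded at 5 × 10^3 cells/well and pretreated with compound 1 h, then exposed to LPS (5 μg/mL) for 24 h. They were collected, PBS-washed, fixed 20 min and permeabilized 30 min, then stained 1 h with anti-nitrotyrosine antibody plus fluorescent secondary. Fluorescence was read by flow cytometry and expressed as % inhibition vs LPS alone. Mean ± SEM, n = 3.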

HaCaT [3] = test: Anti-inflammatory activity in human HaCaT cells assessed as inhibition of LPS-induced IL-6 production at 50 uM after 24 hrs by ELISA relative to LPS alone
How it was run: (§2)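 HaCaT keratinocytes (DMEM, 4 g/L glucose, 10% FBS, 1% pen-strep) seeded 5 × 10^3 cells/well and allowed to adhere 24 h. Compounds added for 1 h alone, then with E. coli LPS (5 μg/mL) for 24 h. IL-6 or TNF-α measured in supernatants by ELISA (pg/mL) and expressed as % inhibition vs LPS alone. Indomethacin 10 μM served as reference. Mean ± SEM, n = 3.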

HaCaT [4] = test: Anti-inflammatory activity in human HaCaT cells assessed as inhibition of LPS-induced IL-6 production at 25 uM after 24 hrs by ELISA relative to LPS alone; how it was run: as §2
HaCaT [5] = test: Anti-inflammatory activity in human HaCaT cells assessed as inhibition of LPS-induced claudin-1 expression at 50 uM after 24 hrs by FACS analysis (rvb = 31.19 +/- 0.77)
HaCaT [6] = test: Anti-inflammatory activity in human HaCaT cells assessed as inhibition of LPS-induced TNF-alpha production at 12.5 uM after 24 hrs by ELISA relative to LPS alone; how it was run: as §2
HaCaT [7] = test: Anti-inflammatory activity in human HaCaT cells assessed as inhibition of LPS-induced occluding expression at 50 uM after 24 hrs by FACS analysis (rvb = 30.17 +/- 5.98)
HaCaT [8] = test: Anti-inflammatory activity in human HaCaT cells assessed as inhibition of LPS-induced nitrotyrosine production at 25 uM after 24 hrs by FACS analysis relative to LPS alone; how it was run: as §1
HaCaT [9] = test: Anti-inflammatory activity in human HaCaT cells assessed as inhibition of LPS-induced IL-6 production at 12.5 uM after 24 hrs by ELISA relative to LPS alone; how it was run: as §2
HaCaT [10] = test: Anti-inflammatory activity in human HaCaT cells assessed as inhibition of LPS-induced claudin-1 expression at 25 uM after 24 hrs by FACS analysis (rvb = 31.19 +/- 0.77)
HaCaT [11] = test: Anti-inflammatory activity in human HaCaT cells assessed as inhibition of LPS-induced nitrotyrosine production at 50 uM after 24 hrs by FACS analysis relative to LPS alone; how it was run: as §1
HaCaT [12] = test: Anti-inflammatory activity in human HaCaT cells assessed as inhibition of LPS-induced occluding expression at 12.5 uM after 24 hrs by FACS analysis (rvb = 30.17 +/- 5.98)
HaCaT [13] = test: Anti-inflammatory activity in human HaCaT cells assessed as inhibition of LPS-induced claudin-1 expression at 12.5 uM after 24 hrs by FACS analysis (rvb = 31.19 +/- 0.77)
HaCaT [14] = test: Anti-inflammatory activity in human HaCaT cells assessed as inhibition of LPS-induced TNF-alpha production at 25 uM after 24 hrs by ELISA relative to LPS alone; how it was run: as §2
HaCaT [15] = test: Anti-inflammatory activity in human HaCaT cells assessed as inhibition of LPS-induced TNF-alpha production at 50 uM after 24 hrs by ELISA relative to LPS alone; how it was run: as §2
HaCaT [16] = test: Anti-inflammatory activity in human HaCaT cells assessed as inhibition of LPS-induced IL-6 production at 10 uM after 24 hrs by ELISA relative to LPS alone; how it was run: as §2
HaCaT [17] = test: Anti-inflammatory activity in human HaCaT cells assessed as inhibition of LPS-induced TNF-alpha production at 10 uM after 24 hrs by ELISA relative to LPS alone; how it was run: as §2

SMILES | Flu intensity (HaCaT [1]) | inhibition at 12.5 µM (HaCaT [2]) [%] | inhibition at 50 µM (HaCaT [3]) [%] | inhibition at 25 µM (HaCaT [4]) [%] | Flu intensity (HaCaT [5]) | inhibition at 12.5 µM (HaCaT [6]) [%] | Flu intensity (HaCaT [7]) | inhibition at 25 µM (HaCaT [8]) [%] | inhibition at 12.5 µM (HaCaT [9]) [%] | Flu intensity (HaCaT [10]) | inhibition at 50 µM (HaCaT [11]) [%] | Flu intensity (HaCaT [12]) | Flu intensity (HaCaT [13]) | inhibition at 25 µM (HaCaT [14]) [%] | inhibition at 50 µM (HaCaT [15]) [%] | inhibition at 10 µM (HaCaT [16]) [%] | inhibition at 10 µM (HaCaT [17]) [%]
CC1=C(CCC2=CC(O)OC2=O)[C@@]2(C)CC[C@@H](O)C(C)(C)[C@@H]2CC1=O (some centres not stated) | 13.83 | 30 | 76 | 70.5 | 22.83 | 68 | 25.71 | 37 | 56 | 13.14 | 58.7 | 10.27 | 5.01 | 70.5 | 73.5 | – | –
CC1=C(CCc2ccoc2)[C@@]2(C)CC[C@@H](O)C(C)(C)[C@@H]2[C@H](O)C1=O | 21.1 | 5 | 81 | 69 | 34.97 | 39.5 | 31.92 | 40 | 65.5 | 23.72 | 56 | 18.52 | 12.24 | 68 | 68 | – | –
CC(=O)O[C@@H]1CC[C@@]2(C)[C@@H](C(=O)[C@H](O)[C@@H](C)[C@]2(O)CCc2ccoc2)C1(C)C | 16.06 | 9 | 80.5 | 77 | 26.08 | 15.6 | 22.88 | 42.7 | 73.5 | 16.35 | 56.3 | 10.89 | 14.96 | 62 | 68 | – | –
C[C@@H]1C(=O)C[C@H]2C(C)(C)[C@H](O)CC[C@]2(C)[C@@]1(O)CCc1ccoc1 | 24.34 | 6.33 | 69.5 | 64.5 | 36.5 | 37 | 32.27 | 30.5 | 48 | 30.04 | 46.3 | 17.8 | 19.29 | 62.5 | 65 | – | –
CO[C@@H]1C[C@@]2(CC[C@@]3(O2)[C@H](C)C(=O)C[C@H]2C(C)(C)[C@H](O)CC[C@@]23C)C(=O)O1 | 18.73 | 14.3 | 76.5 | 75.5 | 32.36 | 41.5 | 25.11 | 40 | 75 | 24.86 | 57.5 | 9.09 | 8.09 | 50.5 | 56.5 | – | –
CO[C@@H]1C[C@]2(CC[C@@]3(O2)[C@H](C)C(=O)C[C@H]2C(C)(C)[C@H](O)CC[C@@]23C)CO1 | 18.59 | 0 | 76.5 | 71.5 | 33.58 | 44 | 24.77 | 21 | 63 | 22.52 | 39.3 | 8.82 | 13.55 | 62.5 | 68 | – | –
CC(=O)OC[C@@]1(C)[C@H](O)CC[C@]2(C)C(CCC3=CC(O)OC3=O)=C(C)C(=O)C[C@@H]12 (some centres not stated) | 21.77 | 3.67 | 73.5 | 49.5 | 34.13 | 35 | 32.25 | 43 | 44.5 | 20.73 | 61.7 | 12.54 | 14.41 | 47.5 | 56.5 | – | –
CO[C@H]1C[C@]2(CC[C@@]3(O2)[C@H](C)C(=O)[C@@H](O)[C@H]2C(C)(C)[C@H](O)CC[C@@]23C)CO1 | 23.48 | 0 | 78 | 68.5 | 31.45 | 44 | 35.8 | 15 | 38.5 | 22.27 | 38 | 18.89 | 14.39 | 55 | 65 | – | –
COC1C=C(CCC2=C(C)C(=O)C[C@H]3C(C)(C)[C@H](O)CC[C@]23C)C(=O)O1 (some centres not stated) | 22.64 | 0.5 | 74.5 | 74 | 27.21 | 52 | 34.73 | 29.5 | 65.5 | 20.46 | 59.3 | 18.46 | 16.74 | 68 | 72 | – | –
CC(=O)OC[C@@]1(C)[C@H](O)CC[C@]2(C)C(CCc3ccoc3)=C(C)C(=O)C[C@@H]12 | 19.18 | 0 | 73.5 | 67 | 17.12 | 0 | 31.34 | 44 | 66.5 | 14.18 | 58.3 | 13.27 | 6.86 | 25 | 44 | – | –
COc1ccc2c(c1)c(CC(=O)O)c(C)n2C(=O)c1ccc(Cl)cc1 [INDOMETHACIN] | – | – | – | – | – | – | – | – | – | – | – | – | – | – | – | 88.5 | 77
